Results as given in ChEMBL document CHEMBL1128448, “Synthesis and antifungal activity of new azole derivatives containing an N-acylmorpholine ring” (1995).
≈ marks a conversion by molar mass, not a printed value.

Assays:
Candida tropicalis [1] = experiment: In vitro evaluation of minimum inhibitory concentration against Candida tropicalis 2.11; type: functional
Method in brief: (§1)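 Stocks are 800 μg/mL in 50% ethanol. Each plate gets 10 μL of inoculum at 10^5 cfu/mL. Incubation at 25 °C, 48 h for yeasts and 120 h for dermatophytes and molds. Organisms are ATCC strains or clinical isolates.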

Pichia kudriavzevii = experiment: Evaluation of In vitro antifungal activity against Candida krusei C64 by broth macro dilution method; type: functional
Method in brief: (§2)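 Yeast MIC and MFC by broth macrodilution per NCCLS M27-P in RPMI-1640 buffered with 0.165 M MOPS. Fluconazole in sterile water, other drugs in DMSO. C. parapsilosis ATCC 22019 is the reference strain in each run. MIC is the lowest concentration with turbidity ≤ the 80% inhibition standard. For MFC, 0.04 mL from clear tubes is plated on Sabouraud agar; MFC is the lowest concentration giving ≤1 colony.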

Rattus norvegicus [2] = experiment: In vivo evaluation of antifungal activity against vaginal candidosis in rat at dose 0.25 mg/kg on 15th day; type: functional
Method in brief: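 Groups of 10 female Wistar rats given estradiol 25 mg/kg sc on day -5, infected intravaginally with C. albicans by sterile swab on day 0; infection confirmed on day 3 by swab culture (TSB, then Sabouraud agar). Oral dosing once daily on days 3, 4, 5; vehicle controls. Vaginal swabs cultured on days 10 and 15; read-out % cured (culture-negative).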

Candida albicans [3] = experiment: Evaluation of In vitro antifungal activity against Candida albicans 2.01 by broth macro dilution method; type: functional; method in brief: as §2
Mus musculus [4] = experiment: In vivo evaluation of % survival rate after peroral administration on 9th day at dose 0.5 mg/kg(as a water solution in (hydroxypropyl -beta-cyclodextrin)); type: functional; settings: route oral
Method in brief: (§3)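 Groups of 10 male mice were infected iv with 0.2 mL of C. albicans at (2-8) × 10^7 cfu/mL. Oral doses were given at 1, 4 and 24 h post-infection. Vehicle-only controls were included, with at least 90% control mortality by day 3. Percent survival was recorded on days 3, 5, 7 and 9.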

Candida albicans [5] = experiment: Evaluation of In vitro antifungal activity against Candida albicans 406 by broth macro dilution method; type: functional; method in brief: as §2
Candida parapsilosis [6] = experiment: In vitro evaluation of minimum inhibitory concentration against Candida parapsilosis 61; type: functional; method in brief: as §1
Kluyveromyces marxianus [7] = experiment: Evaluation of In vitro antifungal activity against yeasts by broth macro dilution method; type: functional; method in brief: as §2
Candida parapsilosis [8] = experiment: Evaluation of In vitro antifungal activity against Candida parapsilosis 2.07 by broth macro dilution method; type: functional; settings: Lodderomyces parapsilosis; method in brief: as §2
Kluyveromyces marxianus [9] = experiment: In vitro evaluation of minimum inhibitory concentration against Candida pseudotropicalis 13; type: functional; method in brief: as §1
Candida albicans [10] = experiment: Evaluation of […] antifungal activity against Candida albicans 60 by broth macro dilution method; type: functional; method in brief: as §2
Candida parapsilosis [11] = experiment: Evaluation of In vitro antifungal activity against Candida parapsilosis C74 by broth macro dilution method; type: functional; settings: Lodderomyces parapsilosis; method in brief: as §2
Candida tropicalis [12] = experiment: Evaluation of In vitro antifungal activity against Candida tropicalis 2.11 by broth macro dilution method; type: functional; method in brief: as §2
Mus musculus [13] = experiment: In vivo evaluation of % survival rate after peroral administration on 3rd day at dose 0.5 mg/kg(as a water solution in (hydroxypropyl -beta-cyclodextrin)); type: functional; settings: route oral; method in brief: as §3
Trichophyton benhamiae = experiment: In vitro evaluation of minimum inhibitory concentration against Trichophyton mentagrophytes 23; type: functional, Arthroderma benhamiae; method in brief: as §1
Cryptococcus neoformans = experiment: Evaluation of In vitro antifungal activity against Cryptococcus neoformans 74 by broth macro dilution method; type: functional; method in brief: as §2
Mus musculus [14] = experiment: In vivo evaluation of % survival rate after peroral administration on 7th day at dose 0.5 mg/kg(as a water solution in (hydroxypropyl -beta-cyclodextrin)); type: functional; settings: route oral; method in brief: as §3
Candida albicans [15] = experiment: Evaluation of In vitro antifungal activity against Candida albicans ATCC 10231 by broth macro dilution method; type: functional; method in brief: as §2
Rattus norvegicus [16] = experiment: In vivo evaluation of antifungal activity against vaginal candidosis in rat at dose 0.1 mg/kg on 10th day; type: functional
Method in brief: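 Groups of 10 female Wistar rats given estradiol 25 mg/kg sc on day -5, then vaginally inoculated with C. albicans on day 0. Infection is confirmed by culture of day-3 swabs. Compound is dosed orally once daily on days 3–5; controls get vehicle. Cure is scored by culture of vaginal swabs taken on days 10 and 15.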

Trichophyton rubrum = experiment: IIn vitro evaluation of minimum inhibitory concentration against Trichophyton rubrum 90; type: functional; method in brief: as §1
Candida albicans [17] = experiment: In vitro evaluation of minimum inhibitory concentration against Candida albicans 76; type: functional; method in brief: as §1
Kluyveromyces marxianus [18] = experiment: Evaluation of In vitro antifungal activity against Candida pseudotropicalis ATCC 28838 by broth macro dilution method; type: functional; method in brief: as §2
[19] = test system: Meyerozyma guilliermondii; experiment: Evaluation of In vitro antifungal activity against Candida guilliermondii 26 by broth macro dilution method; type: functional; method in brief: as §2
Nakaseomyces glabratus = experiment: In vitro evaluation of minimum inhibitory concentration against Torulopsis glabrata 78; type: functional; method in brief: as §1
Candida albicans [20] = experiment: Evaluation of In vitro antifungal activity against Candida albicans C56 by broth macro dilution method; type: functional; method in brief: as §2

## C[C@H]1N(C(=O)c2ccc(C(F)(F)F)cc2)CCO[C@@]1(Cn1cncn1)c1ccc(F)cc1F (stereo in doubt; (-)-41)
Candida tropicalis [1]
  MIC: 40 µg/mL (≈ 85.8 µM)
Pichia kudriavzevii
  MFC: > 64 µg/mL
  MIC: 32 µg/mL (≈ 68.6 µM)
Rattus norvegicus [2]
  Cure rate: 60%
Candida albicans [3]
  MFC: > 64 µg/mL
  MIC: 0.25 µg/mL (≈ 0.536 µM)
Mus musculus [4]
  survival at 0.5 mg/kg: 30%
Candida albicans [5]
  MFC: > 64 µg/mL
  MIC: 0.25 µg/mL (≈ 0.536 µM)
Candida parapsilosis [6]
  MIC: 10 µg/mL (≈ 21.4 µM)
Kluyveromyces marxianus [7]
  MIC: 0.125 µg/mL (≈ 0.268 µM)
Candida parapsilosis [8]
  MFC: > 64 µg/mL
  MIC: 1 µg/mL (≈ 2.14 µM)
Kluyveromyces marxianus [9]
  MIC: 40 µg/mL (≈ 85.8 µM)
Candida albicans [10]
  MIC: 0.25 µg/mL (≈ 0.536 µM)
Candida parapsilosis [11]
  MFC: 8 µg/mL (≈ 17.2 µM)
  MIC: 0.5 µg/mL (≈ 1.07 µM)
Candida tropicalis [12]
  MFC: > 64 µg/mL
  MIC: 4 µg/mL (≈ 8.58 µM)
Mus musculus [13]
  survival at 0.5 mg/kg: 100%
Trichophyton benhamiae
  MIC: 40 µg/mL (≈ 85.8 µM)
Cryptococcus neoformans
  MFC: 0.25 µg/mL (≈ 0.536 µM)
  MIC: 0.125 µg/mL (≈ 0.268 µM)
Mus musculus [14]
  survival at 0.5 mg/kg: 60%
Candida albicans [15]
  MFC: > 64 µg/mL
  MIC: 0.25 µg/mL (≈ 0.536 µM)
Rattus norvegicus [16]
  Cure rate: 10%
Trichophyton rubrum
  MIC: 10 µg/mL (≈ 21.4 µM)
Candida albicans [17]
  MIC: 1.25 µg/mL (≈ 2.68 µM)
Kluyveromyces marxianus [18]
  MFC: 32 µg/mL (≈ 68.6 µM)
[19]
  MFC: > 64 µg/mL
  MIC: 8 µg/mL (≈ 17.2 µM)
Nakaseomyces glabratus
  MIC: 10 µg/mL (≈ 21.4 µM)
Candida albicans [20]
  MFC: > 64 µg/mL
  MIC: 0.125 µg/mL (≈ 0.268 µM)
